Measurements from ChEMBL document CHEMBL3244205, “beta-D-Arabinofuran[1',2':4,5]oxazolo-1,3,5-triazine-5-N-methyl-4,6-dione and analogues, unusually specific immunosuppressive agents” (J Med Chem, 1978).
The source made the active and inactive calls. The rule behind the calls is not given here.

Key:
[1] = Immunosuppressive activity in C57B1/6 mouse spleen effector T cells assessed as effect on number of IgM-anti sheep erythrocyte antibody plaque forming cells per culture at 100 ug/culture after 5 days in presence of sheep erythrocytes (reference value: 6440 +/- 2255 PFC/culture); format: functional
[2] = Cytotoxicity against C57B1/6 mouse spleen effector T cells assessed as decrease in cell number at 100 ug/mL after 5 days relative to control; format: cell-based; settings: 120 h
[3] = Immunosuppressive activity in C57B1/6 mouse spleen effector T cells assessed as recovery of number of T cell required to give 50% lysis of 25 X 10^3 DBA/2 mouse [51Cr]-labeled P815 cells treated on day 4 of 5 days culture system measured after day 5 by [51Cr] release assay in presence of B6D2(F1) mouse spleen cells relative to control; format: functional
Summary of the method: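 Alloantigen coculture was the same: C57B1/6 spleen cells plus B6D2F1 stimulator cells, 5 days at 37 °C. Here compound was added on day 4 rather than at culture start. On day 5, cells were pooled and assayed against 51Cr-P815 targets for 3 h. Lytic units (cells giving 50% lysis of 25 × 10^3 targets) recovered per culture were expressed as percent of control.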

[4] = Immunosuppressive activity in C57B1/6 mouse spleen effector T cells assessed as inhibition of effector T cell-induced DBA/2 mouse [51Cr]-labeled P815 cell lysis at 100 ug/mL after 5 days by [51Cr] release assay in presence of B6D2(F1) mouse spleen cells relative to control; format: functional; settings: C57B1/6, P815, Spleen, 120 h
Summary of the method: (§1)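 Normal C57B1/6 spleen cells (10 × 10^6) cocultured 5 days at 37 °C (83% N2/10% CO2/7% O2) with 0.5 × 10^6 B6D2F1 spleen cells as antigen and compound at 100 μg/mL. Medium was RPMI 1640 with 20% fetal calf serum and gentamycin, using at least 12 cultures per concentration. Pooled cells were then mixed with 51Cr-P815 targets at various ratios (≥3 replicates/ratio) for 3 h at 37 °C. Lysis was plotted against ratio; lytic unit = cells giving 50% lysis of 25 × 10^3 targets.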

[5] = Cytotoxicity against C57B1/6 (H-2b) mouse spleen effector T cells assessed as decrease in cell number at 1 to 100 ug/mL after 4 hrs relative to control; format: cell-based
[6] = Immunosuppressive activity in H-2d alloantigen-sensitized C57B1/6 (H-2b) mouse spleen effector T cells assessed as inhibition of effector T cell-induced DBA/2 (H-2d) mouse [51Cr]-labeled P815 cell lysis by measuring lysed cells at 1 ug/mL after 4 hrs by [51Cr] release assay relative to control; format: functional
Summary of the method: (§2)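 C57B1/6 (H-2^b) mice sensitized ip with 30–50 × 10^6 P815 mastocytoma cells (DBA/2-passaged). Spleens pooled from 5–7 mice taken 10 days later. Effectors mixed 50:1 with 51Cr-labeled P815 targets in RPMI 1640/Hepes with 10% heat-inactivated calf serum plus compound. Incubated 4 h at 37 °C in 83% N2/10% CO2/7% O2. Supernatant 51Cr counted, run in quadruplicate. % specific lysis computed from spontaneous and water-lysis controls, then expressed as % of untreated control.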

[7] = Immunosuppressive activity in H-2d alloantigen-sensitized C57B1/6 (H-2b) mouse spleen effector T cells assessed as inhibition of effector T cell-induced DBA/2 (H-2d) mouse [51Cr]-labeled P815 cell lysis by measuring lysed cells at 100 ug/mL after 4 hrs by [51Cr] release assay relative to control; format: functional; summary of the method: as §2
[8] = Immunosuppressive activity in C57B1/6 mouse spleen effector T cells assessed as effect on number of IgM-anti sheep erythrocyte antibody plaque forming cells per culture at 1 ug/culture after 5 days in presence of sheep erythrocytes (reference value: 6440 +/- 2255 PFC/culture); format: functional
[9] = Immunosuppressive activity in H-2d alloantigen-sensitized C57B1/6 (H-2b) mouse spleen effector T cells assessed as inhibition of effector T cell-induced DBA/2 (H-2d) mouse [51Cr]-labeled P815 cell lysis by measuring lysed cells at 10 ug/mL after 4 hrs by [51Cr] release assay relative to control; format: functional; summary of the method: as §2
Human alphaherpesvirus 1 [10] = assay: Antiviral activity against Herpes simplex virus type 1 infected in rabbit kidney monolayer cells assessed as reduction in viral titer; format: functional, organism-based
[11] = Immunosuppressive activity in C57B1/6 mouse spleen effector T cells assessed as effect on number of IgM-anti sheep erythrocyte antibody plaque forming cells per culture at 10 ug/culture after 5 days in presence of sheep erythrocytes (reference value: 6440 +/- 2255 PFC/culture); format: functional
[12] = Immunosuppressive activity in C57B1/6 mouse spleen effector T cells assessed as ratio of effector T cell to DBA/2 mouse [51Cr]-labeled P815 cell giving 50% specific lysis at 100 ug/mL after 5 days by [51Cr] release assay in presence of B6D2(F1) mouse spleen cells (reference value: 6 no unit); format: functional; summary of the method: as §1
Human alphaherpesvirus 1 [13] = assay: Antiviral activity against Herpes simplex virus type 1 infected in mouse assessed as mean survival time at 150 mg/kg, sc tid administered for 4 days (reference value: 8.3 days); format: functional; settings: route subcutaneous
Summary of the method: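 HSV-1-infected mice dosed subcutaneously three times daily on days 0–4. Vehicle-dosed infected mice served as controls. Read-out was mean survival time in days.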

Human alphaherpesvirus 1 [14] = assay: Antiviral activity against Herpes simplex virus type 1 infected in mouse assessed as mean survival time at 200 mg/kg, sc tid administered for 4 days (reference value: 8.3 days); format: functional; settings: route subcutaneous
Human alphaherpesvirus 1 [15] = assay: Antiviral activity against Herpes simplex virus type 1 infected in rabbit kidney monolayer cells assessed as reduction in viral titer at 25 ug/mL relative to control; format: functional

Structure (SMILES) | PFC [1] | Activity [2] | Activity [3] [%] | inhibition at 100 µg/mL [4] [%] | Activity [5] | Specific lysis as % of untreated control [6] [%] | Specific lysis, % of untreated control [7] [%] | PFC [8] | Specific lysis, % of untreated control [9] [%] | Activity (Human alphaherpesvirus 1 [10]) | PFC [11] | Ratio [12] | MST (Human alphaherpesvirus 1 [13]) [days] | MST (Human alphaherpesvirus 1 [14]) [days] | fold change (FC) (Human alphaherpesvirus 1 [15])
Cn1c(=O)[nH]c(=O)n([C@@H]2O[C@H](CO)[C@@H](O)[C@@H]2O)c1=O | 6293 | Non-toxic | 90 | 84 | Non-toxic | 94 | 93 | 6240 | 98 | inactive | 5520 | – | – | – | –
CC(=O)OC[C@H]1O[C@@H]2[C@@H](Oc3nc(=O)n(C)c(=O)n32)[C@@H]1OC(C)=O | 8720 | – | 90 | – | – | 95 | 93 | 5240 | 103 | Active | 5933 | 8.5 | – | – | –
Cn1c(=O)nc2n(c1=O)[C@@H]1O[C@H](CO)[C@@H](O)[C@@H]1O2 | 7107 | Non-toxic | 90 | 90 | Non-toxic | 100 | 92 | 4227 | 88 | – | 4853 | – | 5.4 | – | –
CN1CN([C@H]2C[C@H](O)[C@@H](CO)O2)C(=O)NC1=O | – | – | 90 | – | – | 90 | 73 | – | 88 | – | – | 7.2 | – | 18 | 10
CC(=O)OC[C@H]1O[C@@H](n2c(=O)[nH]c(=O)n(C)c2=O)[C@@H](OC(C)=O)[C@@H]1OC(C)=O | 10040 | – | 90 | – | – | 96 | 88 | 4907 | 96 | inactive | 4307 | 10.5 | – | – | –
